Two molecules from ChEMBL document CHEMBL4007447, “Synthesis, biological evaluation and molecular docking study of N-(2-methoxyphenyl)-6-((4-nitrophenyl)sulfonyl)benzamide derivatives as potent HIV-1 Vif antagonists” (Eur J Med Chem, 2017) can be followed below.

In brackets after ≈: the same amount, converted by molar mass. Activity calls are given as the source filed them. The calls are words filed in the database; no cut-off is given here. Where only a bound is given, the exact number is not on record here.

As a reminder, the EC50 is the concentration giving half of the maximal effect. As usually defined, the CC50 is the concentration giving 50% cytotoxicity. By solubility (thermodynamic) is commonly meant solubility found after equilibrating the solid with the medium. By logP is commonly meant the decadic logarithm of the partition coefficient of the neutral form, usually between octanol and water.

A short description of data set [1]: Therapeutic index, ratio of CC50 for human H9 cells to EC50 for HIV1 subtype B NL4-3 infected in human H9 cells. In a few lines: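 Ratio of CC50 to EC50, both measured in H9 cells: MTT cytotoxicity over seven days, and p24 ELISA after 7 days of NL4-3 infection at MOI 0.03.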
In data set [2] the test system is Liver. Kind of data set: Prodrug activation in human liver microsomes assessed as 2-Amino-N-(2-methoxyphenyl)-6-((4-nitrophenyl)sulfonyl)benzamide formation at 1.5 mg/ml after 20 mins in presence of NADPH by HPLC analysis. It is filed as microsome. In short, it runs like this: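 Prodrug (1.5 mg/mL stock, 1.5 μL) incubated with human liver microsomes in 0.1 M phosphate buffer pH 7.4 with NADPH-generating system at 37 °C for 0, 5, 10, 15, 20 and 40 min. Stopped with methanol, centrifuged, supernatant dried under nitrogen, redissolved in mobile phase, analysed by HPLC and HPLC-MS.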
(In general: Microsomes from liver hold many membrane-bound enzymes, among them those of drug oxidation.)

A short description of data set [3]: Drug degradation in pH 9 buffer solution at 100 uM after 15 hrs by HPLC analysis. In a few lines: (§1)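 Compound added to pH 4, 7 or 9 buffers at 100 μM final and shaken at 100 rpm, 37 °C. Sampled at 0–168 h (pH 4 and 7) or 0–15 h (pH 9) and analysed by HPLC on C18 with acetonitrile/water containing 0.1% triethylamine (70/30) and UV 248 nm.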
A short description of data set [4]: Stability of the compound in pH 4 buffer solution at 100 uM after 180 hrs by HPLC analysis. It is filed as physicochemical. The note with it: read-out: Stability.
For data set [5], the system named is Human immunodeficiency virus 1. Kind of data set: Antiviral activity against HIV1 subtype B NL4-3 infected in human H9 cells assessed as reduction in p24 level after 7 days by ELISA. It is filed as functional, cell-based. The note with it: Human immunodeficiency virus 1, subtype B NL4-3, H9, 168 h. In a few lines: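 H9 cells infected with NL4-3 at MOI 0.03 for 2 h, washed three times, then seeded at 4×10^4 cells/well with serially diluted compound. Incubated 7 days; supernatant p24 measured by in-house ELISA and EC50 calculated. Three separate experiments, mean ± standard deviation.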
On the technique in general: ELISA stands for enzyme-linked immunosorbent assay.

The nature of data set [6]: Cytotoxicity against human H9 cells assessed as reduction in cell viability after 7 days by MTT assay. It is filed as cell-based. In a few lines:
(§2)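 MTT viability assay. H9 at 4×10^4 cells/well or PHA-stimulated PBMCs at 5×10^5 cells/well were incubated with serially diluted compound at 37 °C, 5% CO2 for seven days before MTT read-out. CC50 was calculated; mean ± standard deviation of three separate experiments.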

Data set [7] in a line: Stability of the compound in pH 7 buffer solution at 100 uM up to 168 hrs by HPLC analysis. It is filed as physicochemical. The note with it: pH 7, 168 h. In a few lines: as §1
The nature of data set [8]: Aqueous solubility in water after 24 to 72 hrs by HPLC based shake flask method. It is filed as physicochemical. In short, it runs like this:
(§3)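 Equilibrium shake-flask solubility: excess compound placed in water, methanol, ethanol, acetonitrile, ethyl acetate or acetone and shaken 24-72 h at 25 °C. Filtered through 0.22 μm membrane, diluted, and quantified by HPLC on a C18 column with methanol/water 70/30 mobile phase and UV 251 nm. n=3, mean ± SD.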

Data set [9] can be described thus: Solubility in ethanol after 24 to 72 hrs by HPLC based shake flask method. It is filed as physicochemical. In short, it runs like this:
as §3

Data set [10] in a line: 1-octanol/water partition co-efficient, log P of the compound after 2 hrs by shake-flask method. It is filed as physicochemical. In a few lines:
(§4)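 Octanol and water mutually pre-saturated 24 h at 37 °C; excess compound dissolved in octanol phase by sonication, centrifuged, supernatant mixed 1:1 (v/v) with aqueous phase. Shaken at 120 rpm, 37 °C for 2, 4 or 7 h; phases separated by centrifugation and quantified by HPLC, in triplicate. Log P = lg(Co/Cw).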

Data set [11] in a line: 1-octanol/water partition co-efficient, log P of the compound after 4 hrs by shake-flask method. It is filed as physicochemical. In a few lines: as §4
Data set [12] in a line: N-octanol/water partition co-efficient, log P of the compound in octanol to water phase ratio of 1:1 up to 7 hrs by shake-flask method. It is filed as physicochemical.
Data set [13] is described as follows: Solubility in methanol after 24 to 72 hrs by HPLC based shake flask method. It is filed as physicochemical. In a few lines: as §3
Data set [14] is described as follows: Solubility in acetone after 24 to 72 hrs by HPLC based shake flask method. It is filed as physicochemical. In a few lines: as §3
Data set [15] relates to Human immunodeficiency virus 1. Nature of the data set: Inhibition of HIV1 isolate TC-1 Vif infected in […]-stimulated human PBMC expressing HA-tagged A3G assessed as reduction in Vif-mediated A3G degradation up to 20 uM after 7 days by Western blot method.
The test system of data set [16] is Human immunodeficiency virus 1. Nature of the data set: Antiviral activity against HIV1 subtype CRF01-AE isolate TC-1 infected in human PBMC assessed as assessed as reduction in p24 level after 7 days by ELISA. It is filed as functional. The note with it: Human immunodeficiency virus 1, subtype CRF01-AE isolate TC-1, 168 h.
Data set [17] has as its system Human immunodeficiency virus 1. Nature of the data set: Antiviral activity against HIV1 isolate TC-1 infected in human PBMC assessed as inhibition of p24 expression up to 20 uM after 7 days by Western blot method. In general terms: In western blotting, separated proteins are transferred to a membrane and probed.
The nature of data set [18]: Solubility in acetonitrile after 24 to 72 hrs by HPLC based shake flask method. It is filed as physicochemical. In a few lines:
as §3

In data set [19] the test system is Human immunodeficiency virus 1. Kind of data set: Antiviral activity against HIV1 isolate TC-1 infected in human PBMC expressing HA-tagged A3G assessed as downregulation of Vif expression after 7 days by Western blot method.
Data set [20] relates to Human immunodeficiency virus 1. Nature of the data set: Inhibition of HIV1 NL4-3 Vif expressed in 293T cells co-expressing HA-tagged A3G assessed as reduction in Vif-mediated A3G degradation by measuring increase in A3G expression after 48 hrs by Western blot method. It is filed as cell-based. In a few lines:
(§5)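 293T cells were plated at 2×10^5 cells/well, grown overnight, and co-transfected at about 80% confluence with pcDNA3.1-APOBEC3G-HA and pNL4-3 (Lipofectamine 2000). Medium was replaced at 6 h with DMEM/10% FBS, then compounds were added at a range of concentrations for 48 h. HA tag, Vif, p24 and β-actin (internal control) in total lysates were read by western blot.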

Data set [21] concerns Human immunodeficiency virus 1. Kind of data set: Inhibition of HIV1 Vif expressed in TREX-hVif-15 cells co-expressing HA-tagged A3G assessed as reduction in Vif-mediated A3G degradation by measuring increase in A3G expression after 48 hrs by Western blot method. It is filed as cell-based. In short, it runs like this: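 TREX-hvif-15 cells were plated at 2×10^5 cells/well and transfected at about 80% confluence with pcDNA3.1-APOBEC3G-HA. At 6 h they were washed and given fresh DMEM/10% FBS, graded compound concentrations, and 0.1 µg/mL doxycycline to induce Vif. Total protein was extracted 48 h post-transfection, and HA tag, Vif and β-actin were read by western blot.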

The subject of data set [22] is Human immunodeficiency virus 1. Nature of the data set: Antiviral activity against HIV1 subtype B isolate SF162 infected in human PBMC assessed as reduction in p24 level after 7 days by ELISA. It is filed as functional. The note with it: Human immunodeficiency virus 1, subtype B isolate SF162, 168 h.
Data set [23] concerns Human immunodeficiency virus 1. Kind of data set: Antiviral activity against HIV1 subtype CRF01-AE isolate WAN infected in human PBMC assessed as assessed as reduction in p24 level after 7 days by ELISA. It is filed as functional. The note with it: Human immunodeficiency virus 1, subtype CRF01-AE isolate WAN, 168 h.
Data set [24] relates to Plasma. Kind of data set: Protein binding in Sprague-Dawley rat plasma up to 30 ug/ml after 2 hrs by HPLC analysis. It is filed as ADME, cell-free. In short, it runs like this: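 Heparinized arterial plasma from male and female Sprague-Dawley rats incubated with compound at final 30, 20 or 5 μg/mL, 37 °C for 2 h. Free drug separated by 30 kD ultrafiltration (2000 g, 4 °C, 15 min) and measured by HPLC with UV 251 nm; binding = (Dt − Df)/Dt × 100%.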

Data set [25] can be described thus: N-octanol/water partition co-efficient, log P of the compound in octanol to water phase ratio of 1:4 up to 7 hrs by shake-flask method. It is filed as physicochemical.
Data set [26] can be described thus: N-octanol/water partition co-efficient, log P of the compound in octanol to water phase ratio of 1:9 up to 7 hrs by shake-flask method. It is filed as physicochemical.
The test system of data set [27] is Human immunodeficiency virus 1. Nature of the data set: Inhibition of HIV1 Vif expressed in TREX-hVif-15 cells co-expressing EYFP-N1-tagged human A3G assessed as reduction in Vif-mediated A3G degradation after 48 hrs by flow cytometry. It is filed as cell-based. In a few lines:
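TREX-hvif-15 cells, in which Vif is under Tet-On control, were plated at 2×10^5 cells/well and grown overnight. At about 80% confluence they were transfected with EYFP-N1-hA3G. After 6 h the cells were washed, and compounds at varied concentrations were added together with doxycycline to induce Vif. Cells were trypsin-harvested 48 h post-transfection, and EYFP-positive cells were measured by flow cytometry. The no-Vif condition was set to 100%.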

The nature of data set [28]: 1-octanol/water partition co-efficient, log P of the compound after 7 hrs by shake-flask method. It is filed as physicochemical. In a few lines:
as §4

Data set [29] in a line: Cytotoxicity against human PBMC assessed as reduction in cell viability after 7 days by MTT assay. It is filed as cell-based. In a few lines:
as §2

Data set [30] in a line: Solubility in ethylacetate after 24 to 72 hrs by HPLC based shake flask method. It is filed as physicochemical. In a few lines:
as §3

For data set [31], the system named is Human immunodeficiency virus 1. Kind of data set: Antiviral activity against HIV1 NL4-3 infected in 293T cells expressing HA-tagged A3G assessed as reduction in Vif expression after 48 hrs by Western blot method. It is filed as functional, cell-based. In short, it runs like this:
as §5

In data set [32] the test system is Human immunodeficiency virus 1. Kind of data set: Antiviral activity against HIV1 subtype B/C isolate KM018 infected in human PBMC assessed as reduction in p24 level after 7 days by ELISA. It is filed as functional. The note with it: Human immunodeficiency virus 1, subtype B/C isolate KM018, 168 h.

Consider `COc1ccccc1NC(=O)c1c(NC(=O)CN)cccc1S(=O)(=O)c1ccc([N+](=O)[O-])cc1`, for which the “Ratio CC50/EC50” value in data set [1] is 790. The Drug metabolism result in [2] is given as “Metabolite_Detected”. In data set [3], the Drug degradation was more than 90%. The remaining at 180 h, 100 µM in [4] turned out to be 50%. For the same molecule, in [5], the EC50 turned out to be 0.248 µM. In addition, the CC50 at 168 h in [6] was 196 µM. Also, the Stability entry in data set [7] is reported as “Stable”. In data set [8], this molecule showed a thermodynamic solubility of 1730 µg/mL (≈ 3.57 mM).
With `COc1ccccc1NC(=O)c1c(N)cccc1S(=O)(=O)c1ccc([N+](=O)[O-])cc1`, the “Ratio CC50/EC50” value in data set [1] came to 300. For the same molecule, the thermodynamic solubility in [9] stood at 284 µg/mL (≈ 0.664 mM); in data set [13] it was 814 µg/mL (≈ 1.9 mM); in data set [14] it was 22400 µg/mL (≈ 52.4 mM); in [18] it was 9090 µg/mL (≈ 21.3 mM); in [30], 4380 µg/mL (≈ 10.2 mM); in data set [8], 0.66 µg/mL (≈ 0.00154 mM). Further, the logP at 2 h in [10] worked out at 2.41. For the same molecule, the logP at 4 h in data set [11] is 2.4. Besides, the logP at 7 h in data set [12] was 2.4; in [25], 2.53; in data set [26], 2.55; in data set [28], 2.4. In addition, the inhibition entry in data set [15] and in data set [17] was “Active” each time. The EC50 in data set [16] is 0.522 µM; in data set [22], 17.8 µM; in [23], 2.95 µM; in [5] it was 1.4 to 1.54 µM; in data set [32], 17.8 µM. Further, the result in [19] was Active. The inhibition result in data set [20], in data set [21] and in data set [27] was “Dose-dependent effect” in each case. Moreover, the PPB result in [24] is “Active”. For the same molecule, the CC50 at 168 h in [6] was not below 462 µM; in [29], more than 468 µM. In addition, in data set [31], the Activity entry was “Dose-dependent effect”.
